Data on one molecule can be found in ChEMBL document CHEMBL4346669, “Novel nannocystin A analogues as anticancer therapeutics: Synthesis, biological evaluations and structure-activity relationship studies” (Eur J Med Chem, 2019).

SMILES strings stand for the structures. Active and inactive are the calls of the source. The rule behind the calls is not given here.

For assay [1], the system named is A549. The assay can be described thus: Induction of apoptosis in human A549 cells assessed as necrotic cells at 60 nM after 6 hrs by Annexin-V FITC/propidium iodide staining based flow cytometric analysis. In kind it is functional. The method in brief:
(§1)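 Time-course: A549 (2×10^5 cells/well, grown overnight) exposed to 60 nM for 6, 12 or 24 h; untreated control. Cells trypsinized, washed in cold PBS, stained 15 min with Annexin V-FITC in binding buffer, then PI, and read by flow cytometry; duplicate experiments.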

In a further assay the test system is MCF7. The assay can be described thus: Antiproliferative activity against human MCF7 cells assessed as reduction in cell viability measured after 72 hrs by MTT assay. In kind it is functional, cell-based. Conditions: MCF7, 72 h. The method in brief:
(§2)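 Cells seeded at 5×10^3 per well and cultured overnight, then exposed for 72 h at 37 °C to six concentrations from 10 µM down to 0.0001 µM (from 10 mM DMSO stock diluted in medium; vehicle 1% DMSO in PBS). MTT at 0.5 mg/mL was added for 4 h, formazan dissolved in DMSO, and A570 read. IC50 given as mean ± SD of three independent experiments.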
In general terms: Tetrazolium dyes change colour on reduction, which living cells bring about.

The test system of assay [2] is A549. The experiment in a line: Cell cycle arrest in human A549 cells assessed as accumulation at G1 phase at 30 nM after 24 hrs by propidium iodide/RNase A staining-based flow cytometric analysis (reference value: 57.41%). The class given is functional. In general terms: In flow cytometry, cells or beads pass a laser one at a time.
Another assay relates to MDA-MB-231. The experiment in a line: Antiproliferative activity against human MDA-MB-231 cells assessed as reduction in cell viability measured after 72 hrs by MTT assay. In kind it is functional, cell-based. The following applies: MDA-MB-231, 72 h. The method in brief:
as §2

For assay [3], the system named is A549. The experiment in a line: Induction of apoptosis in human A549 cells assessed as late apoptotic cells at 60 nM after 12 hrs by Annexin-V FITC/propidium iodide staining based flow cytometric analysis (reference value: 1.22%). The class given is functional.
The subject of assay [4] is A549. The experiment in a line: Cell cycle arrest in human A549 cells assessed as accumulation at S phase at 30 nM after 24 hrs by propidium iodide/RNase A staining-based flow cytometric analysis (reference value: 12.57%). In kind it is functional.
In assay [5] the test system is A549. The experiment in a line: Inhibition of colony formation in human A549 cells at 10 to 20 nM incubated for 3 days followed by further incubation in drug-free medium and measured after 15 days by crystal violet staining-based inverted microscopic analysis. In kind it is functional, cell-based. The method in brief:
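500 A549 cells/well incubated 24 h, then treated with 5, 10 or 20 nM for 3 days, followed by drug-free medium changed every 3 days. At day 15 after plating, colonies fixed in 95% ethanol 15 min, stained with 0.1% crystal violet, counted (colony = over 100 cells); mean ± SD of three independent experiments.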

For assay [6], the system named is A549. The assay can be described thus: Induction of apoptosis in human A549 cells assessed as early apoptotic cells at 90 nM after 12 hrs by Annexin-V FITC/propidium iodide staining based flow cytometric analysis (reference value: 0.32%). The class given is functional.
Assay [7] deals with A549. The experiment in a line: Induction of apoptosis in human A549 cells assessed as early apoptotic cells at 60 nM after 12 hrs by Annexin-V FITC/propidium iodide staining based flow cytometric analysis (reference value: 0.32%). The class given is functional.
The test system of assay [8] is A549. The assay can be described thus: Induction of apoptosis in human A549 cells assessed as early apoptotic cells at 30 nM after 12 hrs by Annexin-V FITC/propidium iodide staining based flow cytometric analysis (reference value: 0.32%). The class given is functional.
For assay [9], the system named is A549. The experiment in a line: Cell cycle arrest in human A549 cells assessed as accumulation at G2 phase at 90 nM after 24 hrs by propidium iodide/RNase A staining-based flow cytometric analysis (reference value: 30.02%). In kind it is functional.
The subject of assay [10] is A549. The experiment in a line: Induction of apoptosis in human A549 cells assessed as nuclear fragmentation at 90 nM after 24 hrs by […] staining-based confocal laser scanning microscopic analysis. The class given is functional, cell-based. The method, boiled down:
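A549 exposed to 30, 60 and 90 nM for 24 h, stained with Hoechst 33342, imaged by confocal laser scanning microscopy; strongly blue-fluorescent nuclei scored as apoptotic.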

The test system of assay [11] is A549. The assay can be described thus: Induction of apoptosis in human A549 cells assessed as viable cells at 60 nM after 24 hrs by Annexin-V FITC/propidium iodide staining based flow cytometric analysis. Conditions: A549, 24 h, read-out: Activity. In kind it is functional. The method, boiled down: as §1
Assay [12] relates to A549. The experiment in a line: Induction of apoptosis in human A549 cells assessed as early apoptotic cells at 60 nM after 6 hrs by Annexin-V FITC/propidium iodide staining based flow cytometric analysis. The class given is functional. The method in brief:
as §1

Assay [13] has as its system A549. The experiment in a line: Induction of apoptosis in human A549 cells assessed as viable cells at 30 nM after 12 hrs by Annexin-V FITC/propidium iodide staining based flow cytometric analysis (reference value: 97.18%). The following applies: A549, 12 h, read-out: Activity. In kind it is functional.
The subject of assay [14] is A549. The assay can be described thus: Induction of apoptosis in human A549 cells assessed as increase in Bax protein expression by Western blot analysis. In kind it is functional, cell-based. The method, boiled down:
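A549 treated 30, 60 and 90 nM for 24 h; lysates normalized by BCA, 30 μg protein denatured in SDS buffer at 100 °C 8 min, SDS-PAGE, PVDF transfer, blocked in 5% milk/TBS-0.05% Tween 2 h, primary antibodies overnight at 4 °C, HRP anti-rabbit IgG 2 h, ECL detection; β-actin loading control.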

The subject of assay [15] is A549. The experiment in a line: Cell cycle arrest in human A549 cells assessed as accumulation at G2 phase after 24 hrs by propidium iodide/RNase A staining-based flow cytometric analysis. The class given is functional.
In assay [16] the test system is A549. The experiment in a line: Induction of apoptosis in human A549 cells assessed as late apoptotic cells at 90 nM after 12 hrs by Annexin-V FITC/propidium iodide staining based flow cytometric analysis (reference value: 1.22%). In kind it is functional.

For orientation: IC50 means the concentration that gives 50% inhibition. Regarding `COc1cc(C[C@H]2NC(=O)[C@H](C(C)C)N(C)C(=O)/C(C)=C/C[C@@H](OC)/C(C)=C/C=C/[C@@H](C)[C@@H](c3ccccc3)OC(=O)[C@H](C(C)C)NC2=O)ccc1O`, the Activity in the assay with A549 [1] is given as 2.3%; in the assay on A549 [2], 49.14%; in the assay on A549 [3], 20.03%; in the assay on A549 [4] it was 13.21%; with A549 [6], 3.55%; in the assay with A549 [7], 3.55%. Also, the Activity was 1.21% in the assay on A549 [8]; 57.73% in the assay on A549 [9]; 0.34% in the assay with A549 [12]; “Dose-dependent effect” in the assay on A549 [14]; “Dose-dependent effect” in the assay with A549 [15]; 28.22% with A549 [16]. In addition, the IC50 turned out to be 15 nM with MCF7 and 12.5 nM with MDA-MB-231. Also, the inhibition result in the assay with A549 [5] was “Active”. Besides, in the assay on A549 [10], the result was Active. Moreover, the viability at 0.06 µM in the assay on A549 [11] came out at 54.4%. In the assay with A549 [13], the viability at 0.03 µM was 75.3%.
